ChEMBL document CHEMBL3860021, “Screening and Design of Inhibitor Scaffolds for the Antibiotic Resistance Oxacillinase-48 (OXA-48) through Surface Plasmon Resonance Screening” (J Med Chem, 2016)
Active and inactive are the calls of the source. The calls are words filed in the database; no cut-off is given here.

Assays:
Beta-lactamase OXA-48 [1] = molecular target: T1, Beta-lactamase OXA-48 (Klebsiella pneumoniae, UniProt Q6XEC0); assay: Inhibition of native signal containing Klebsiella pneumoniae OXA-48 using nitrocefin substrate pre-incubated for 5 mins before substrate addition
Beta-lactamase OXA-48 [2] = molecular target: T1, Beta-lactamase OXA-48; assay: Binding affinity to native signal deficient and TEV cleavage site containing His-tagged Klebsiella pneumoniae OXA-48 expressed in Escherichia coli assessed as dissociation constant by SPR assay
Beta-lactamase OXA-48 [3] = molecular target: T1, Beta-lactamase OXA-48; assay: Binding affinity to native signal deficient and TEV cleavage site containing His-tagged Klebsiella pneumoniae OXA-48 expressed in Escherichia coli assessed as dissociation rate constant by SPR assay
Method in brief: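 tOXA-48 (E. coli BL21 Star (DE3) pRARE, His tag removed by TEV, cation-exchange polished) amine-coupled to CM5 chip (~5000 RU, from 25 µg/mL in 10 mM MES pH 5.5). Fragments 2-fold series 118-900 µM (or 1.8-900 µM), double-referenced, steady-state fit. Meropenem 62.5 nM-32 µM, 1:1 kinetic fit.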

[4] = molecular target: Beta-lactamase OXA-48 (Klebsiella pneumoniae) (UniProt Q6XEC0); assay: Binding affinity to native signal deficient and TEV cleavage site containing His-tagged Klebsiella pneumoniae OXA-48 expressed in Escherichia coli assessed as association rate constant by SPR assay
Method in brief: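 SPR with tOXA-48 amine-coupled to a CM5 chip (~5000 RU, immobilised from 10 mM MES pH 5.5). Meropenem was injected as a 2-fold series, 62.5 nM-32 µM, at 30 µL/min, with 60 s contact and 240 s dissociation. Sensorgrams were double-referenced and fitted to a 1:1 kinetic model.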

[5] = molecular target: Beta-lactamase OXA-48 (Klebsiella pneumoniae) (UniProt Q6XEC0); assay: Inhibition of native signal containing Klebsiella pneumoniae OXA-48 at 1.5 uM using nitrocefin substrate pre-incubated for 5 mins before substrate addition
Method in brief: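 Avibactam dilution series (50 nM–20 µM) was preincubated about 5 min with 100 pM nOXA-48, then started with 25 µM nitrocefin. Buffer was phosphate pH 7.0 with 50 mM NaHCO3 and 0.2 mg/ml BSA, at 25 °C. Competition read-out from initial hydrolysis rates.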

[6] = Inhibition of beta-lactamase VIM-2 (unknown origin)
[7] = substrate: O=C(Cc1cccs1)N[C@@H]1C(=O)N2C(C(=O)O)=C(/C=C/c3ccc([N+](=O)[O-])cc3[N+](=O)[O-])CS[C@H]12; assay: Activity of native signal deficient and TEV cleavage site containing His-tagged Klebsiella pneumoniae OXA-48 expressed in Escherichia coli by Michaelis-Menten kinetics assay
Method in brief: (§1)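 His-tag-removed tOXA-48 from E. coli BL21 Star (DE3) pRARE, purified by HisTrap, TEV cleavage and cation exchange. Hydrolysis of nitrocefin (10-300 µM) was read at 482 nm with 1 nM enzyme. Buffer was 100 mM phosphate pH 7.0, 50 mM NaHCO3, 0.2 mg/ml BSA at 25 °C. Enzyme-started; linear-phase rates were fitted to Michaelis-Menten.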

[8] = substrate: O=C(Cc1cccs1)N[C@@H]1C(=O)N2C(C(=O)O)=C(/C=C/c3ccc([N+](=O)[O-])cc3[N+](=O)[O-])CS[C@H]12; assay: (§2) Activity of native signal containing Klebsiella pneumoniae OXA-48 assessed as ratio of Kcat to Km by Michaelis-Menten kinetics assay
Method in brief: (§3)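 Steady-state kinetics of nOXA-48 at 25 °C in 100 mM sodium phosphate pH 7.0, 50 mM NaHCO3, 0.2 mg/ml BSA. Substrates were ampicillin, benzylpenicillin, cefepime, CENTA, meropenem, imipenem and nitrocefin, each over its own concentration range, with 100 pM–140 nM enzyme. Reactions were enzyme-started and followed spectrophotometrically. Velocities came from the linear phase, fitted to Michaelis-Menten.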

[9] = substrate: O=C(Cc1cccs1)N[C@@H]1C(=O)N2C(C(=O)O)=C(CSc3ccc([N+](=O)[O-])c(C(=O)O)c3)CS[C@H]12; assay: as §2; method in brief: as §3
[10] = substrate: CO/N=C(\C(=O)N[C@@H]1C(=O)N2C(C(=O)[O-])=C(C[N+]3(C)CCCC3)CS[C@H]12)c1csc(N)n1; assay: as §2; method in brief: as §3
[11] = substrate: C[C@@H](O)[C@H]1C(=O)N2C(C(=O)O)=C(S[C@@H]3CN[C@H](C(=O)N(C)C)C3)[C@H](C)[C@H]12; assay: as §2; method in brief: as §3
[12] = substrate: CC1(C)S[C@@H]2[C@H](NC(=O)Cc3ccccc3)C(=O)N2[C@H]1C(=O)O; assay: as §2; method in brief: as §3
[13] = substrate: CC1(C)S[C@@H]2[C@H](NC(=O)[C@H](N)c3ccccc3)C(=O)N2[C@H]1C(=O)O; assay: as §2; method in brief: as §3
[14] = substrate: C[C@@H](O)[C@H]1C(=O)N2C(C(=O)O)=C(SCCNC=N)C[C@H]12; assay: as §2; method in brief: as §3
[15] = substrate: O=C(Cc1cccs1)N[C@@H]1C(=O)N2C(C(=O)O)=C(/C=C/c3ccc([N+](=O)[O-])cc3[N+](=O)[O-])CS[C@H]12; assay: Activity of native signal deficient and TEV cleavage site containing His-tagged Klebsiella pneumoniae OXA-48 expressed in Escherichia coli assessed as ratio of Kcat to Km by Michaelis-Menten kinetics assay; method in brief: as §1
[16] = substrate: O=C(Cc1cccs1)N[C@@H]1C(=O)N2C(C(=O)O)=C(/C=C/c3ccc([N+](=O)[O-])cc3[N+](=O)[O-])CS[C@H]12; assay: (§4) Activity of native signal containing Klebsiella pneumoniae OXA-48 by Michaelis-Menten kinetics assay; method in brief: as §3
[17] = substrate: O=C(Cc1cccs1)N[C@@H]1C(=O)N2C(C(=O)O)=C(CSc3ccc([N+](=O)[O-])c(C(=O)O)c3)CS[C@H]12; assay: as §4; method in brief: as §3
[18] = substrate: CO/N=C(\C(=O)N[C@@H]1C(=O)N2C(C(=O)[O-])=C(C[N+]3(C)CCCC3)CS[C@H]12)c1csc(N)n1; assay: as §4; method in brief: as §3
[19] = substrate: C[C@@H](O)[C@H]1C(=O)N2C(C(=O)O)=C(S[C@@H]3CN[C@H](C(=O)N(C)C)C3)[C@H](C)[C@H]12; assay: as §4; method in brief: as §3
[20] = substrate: CC1(C)S[C@@H]2[C@H](NC(=O)Cc3ccccc3)C(=O)N2[C@H]1C(=O)O; assay: as §4; method in brief: as §3
[21] = substrate: CC1(C)S[C@@H]2[C@H](NC(=O)[C@H](N)c3ccccc3)C(=O)N2[C@H]1C(=O)O; assay: as §4; method in brief: as §3
[22] = substrate: C[C@@H](O)[C@H]1C(=O)N2C(C(=O)O)=C(SCCNC=N)C[C@H]12; assay: as §4; method in brief: as §3

With `Cc1cc2ccc(C(=O)O)cc2cn1` the IC50 (Beta-lactamase OXA-48 [1]) was 1020 µM and the Kd (Beta-lactamase OXA-48 [2]) was 700 µM.

In the case of `O=C(O)c1cccc(-c2nccs2)c1`, the IC50 (Beta-lactamase OXA-48 [1]) is reported as 250 µM and the Kd (Beta-lactamase OXA-48 [2]) is reported as 310 µM.

For `O=C(O)c1cccc(C#Cc2ccccc2)c1`, the IC50 (Beta-lactamase OXA-48 [1]) was 480 µM.

Molecule `CC(=O)c1cccc(-c2ccncc2)c1` has an IC50 (Beta-lactamase OXA-48 [1]) greater than 2000 µM and a Kd (Beta-lactamase OXA-48 [2]) greater than 1000 µM.

`O=C(O)c1cccc(-c2cccnc2)c1` showed an IC50 (Beta-lactamase OXA-48 [1]) of 240 µM and a Kd (Beta-lactamase OXA-48 [2]) of 280 µM.

Molecule `O=C(O)CSc1ccnc2cc(Cl)ccc12` has an IC50 (Beta-lactamase OXA-48 [1]) of 220 µM.

For `c1ccc(-c2ccncc2)cc1`, the IC50 (Beta-lactamase OXA-48 [1]) was greater than 2000 µM and the Kd (Beta-lactamase OXA-48 [2]) was greater than 1000 µM.

`O=C(O)c1ccc2ccncc2c1` gave an IC50 (Beta-lactamase OXA-48 [1]) of 2200 µM and a Kd (Beta-lactamase OXA-48 [2]) of 1180 µM.

For `O=C(O)c1ccc(Oc2ccccc2)cc1`, the IC50 (Beta-lactamase OXA-48 [1]) was 870 µM and the Kd (Beta-lactamase OXA-48 [2]) was 660 µM.

For `O=C(O)c1cccc(-c2ccccc2)c1`, the IC50 (Beta-lactamase OXA-48 [1]) was 260 µM and the Kd (Beta-lactamase OXA-48 [2]) was 370 µM.

Molecule `Nc1cccnc1-c1cccc(C(=O)O)c1` has an IC50 (Beta-lactamase OXA-48 [1]) of 180 µM and a Kd (Beta-lactamase OXA-48 [2]) of 330 µM.

With `O=C(O)CCCc1c[nH]c2ccccc12` the IC50 (Beta-lactamase OXA-48 [1]) was 480 µM and the Kd (Beta-lactamase OXA-48 [2]) was 430 µM.

Work on `C[C@@H](O)[C@H]1C(=O)N2C(C(=O)O)=C(S[C@@H]3CN[C@H](C(=O)N(C)C)C3)[C@H](C)[C@H]12` [MEROPENEM] yielded a koff (Beta-lactamase OXA-48 [3]) of 0.3463 s⁻¹, a Kd (Beta-lactamase OXA-48 [2]) of 0.85 µM and a Ka [4] of 4 ×10⁴ /M/s.

`NC(=O)[C@@H]1CC[C@@H]2CN1C(=O)N2OS(=O)(=O)O` showed an inhibition [5] of 50%.

`O=C(O)c1ccccn1` [2-PICOLINIC ACID] gave an IC50 (Beta-lactamase OXA-48 [1]) greater than 2000 µM and a Kd (Beta-lactamase OXA-48 [2]) greater than 1000 µM.

Molecule `O=C(O)c1ccc2[nH]ccc2c1` has an IC50 (Beta-lactamase OXA-48 [1]) of 1390 µM and a Kd (Beta-lactamase OXA-48 [2]) of 1380 µM.

With `O=C(O)c1cccc(-c2ccncc2)c1` the IC50 (Beta-lactamase OXA-48 [1]) was 250 µM and the Kd (Beta-lactamase OXA-48 [2]) was 280 µM.

With `O=C(O)c1cc(-c2ccncc2)cc(-c2ccncc2)c1` the IC50 (Beta-lactamase OXA-48 [1]) was 18 µM, the inhibition [6] was “Active” and the Kd (Beta-lactamase OXA-48 [2]) was 50 µM.

B1: Beta-lactamase OXA-48 (Klebsiella pneumoniae), Q6XEC0 (protein)
chain: MRVLALSAVFLVASIIGMPAVAKEWQENKSWNAHFTEHKSQGVVVLWNENKQQGFTNNLKRANQAFLPASTFKIPNSLIALDLGVVKDEHQVFKWDGQTRDIATWNRDHNLITAMKYSVVPVYQEFARQIGEARMSKMLHAFDYGNEDISGNVDSFWLDGGIRISATEQISFLRKLYHNKLHVSERSQRIVKQAMLTEANGDYIIRAKTGYSTRIEPKIGWWVGWVELDDNVWFFAMNMDMPTSDGLGLRQAITKEVLKQEKIIP
B1 showed a Km [7] of 150 µM, a kcat [7] of 2300 s⁻¹ and a kcat/Km [8] of 1.7 ×10⁷ /M/s. It also gave a kcat/Km [9] of 2.8 ×10⁴ /M/s, a kcat/Km [10] of 3 ×10⁴ /M/s and a kcat/Km [11] of 9.8 ×10⁴ /M/s. For the same molecule, the kcat/Km [12] was 1.1 ×10⁷ /M/s, the kcat/Km [13] was 3.7 ×10⁶ /M/s and the kcat/Km [14] was 5.7 ×10⁵ /M/s. For the same molecule, the kcat/Km [15] was 1.5 ×10⁷ /M/s, the Km [16] was 90 µM and the kcat [16] was 1500 s⁻¹. It also gave a Km [17] of 24 µM, a kcat [17] of 0.66 s⁻¹ and a Km [18] of 300 µM. The kcat [18] was 9 s⁻¹, the Km [19] was 1 µM and the kcat [19] was 0.098 s⁻¹. It also gave a Km [20] of 700 µM, a kcat [20] of 8000 s⁻¹ and a Km [21] of 150 µM. For the same molecule, the kcat [21] was 560 s⁻¹, the Km [22] was 7.9 µM and the kcat [22] was 4.5 s⁻¹.
